OX1R antag-1 = antagonists of human orexin 1 receptor; O43613; CHO/OX1R cells, Fluo-8 calcium fluorescence, orexin A; inhibition, % at 5 µM; hit rate 0.43% among 330,000; AID 434989;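 active = inhibition above its plate's threshold, mean inhibition of all tested compounds on the plate plus 3 SD, cut at about 37% in these data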
Target sequence (O43613 whole entry, looked up): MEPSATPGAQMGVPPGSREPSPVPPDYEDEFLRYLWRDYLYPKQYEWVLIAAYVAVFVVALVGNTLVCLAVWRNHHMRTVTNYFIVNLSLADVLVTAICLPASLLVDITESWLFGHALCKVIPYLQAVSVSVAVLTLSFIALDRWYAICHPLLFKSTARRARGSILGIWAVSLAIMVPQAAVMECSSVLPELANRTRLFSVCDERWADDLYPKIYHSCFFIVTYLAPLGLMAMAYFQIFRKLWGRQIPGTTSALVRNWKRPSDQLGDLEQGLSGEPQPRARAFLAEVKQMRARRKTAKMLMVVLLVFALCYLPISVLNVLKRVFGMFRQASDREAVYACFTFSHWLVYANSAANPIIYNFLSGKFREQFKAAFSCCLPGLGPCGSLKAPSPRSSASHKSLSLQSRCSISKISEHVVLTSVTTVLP
CHO parental Ca = counter-screen: ATP calcium response change in parental CHO cells. AID 463079. inhibition, % at 5.6 µM. parental CHO-K1, ATP-induced calcium, Fluo-8 fluorescence. hit rate 0.63% among 330,000;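 active = inhibition above that plate's mean sample inhibition plus 3 SD, cut at about 26% in these data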
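Assay system: parental CHO cells; Read-out basis: percent inhibition of ATP-evoked calcium rise, normalized to controls; Benchmarks: ATP and no-ATP DMSO wells; Compound dosing: single nominal dose of 5.6 µM per compound; Signal: Fluo-8 calcium dye fluorescence; Also added: ATP as calcium-mobilizing challenge; Repeats: singlicate.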
OX1R antag-2 = antagonists of human orexin 1 receptor (OX1R); hit rate 1.8% among 330,000; AID 485270; inhibition, % at 6.6 µM; OX1R-expressing cells, FRET antagonist read-out; in the data active = inhibition mostly above about 38%, no sharp cut-off; inactive = mostly below about 40%
TRPML3 ag = activates the human TRPML3 channel | Q8TDD5 | HEK293 TRPML3-YFP, Fluo-8 calcium fluorescence; 100% = the carbachol control signal | activation, % at 3 µM | hit rate 0.29% among 220,000 | AID 1448;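 active = activation above its plate's cutoff, the mean activation of the plate's test wells plus 3 SD, cut at about 12% in these data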
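Test system – HEK293 line with stable expression of human TRPML3-YFP channel · Control set – carbachol 87 µM final as high control (100%), DMSO as low control (0%) · Signal – Fluo-8 calcium dye fluorescence, ex 470-495, em 515-575 nm · Incubation – 1-h 37 °C dye load, 5-s basal, 120-s post-compound reads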
GPR7 antag = antagonists of human GPR7 (neuropeptides B/W receptor 1); GPR7-expressing cells, fluorescence antagonist assay; inhibition, % at 4.4 µM; P48145; hit rate 1.1% among 290,000; in the data active = inhibition above about 16%, passing the limit was not always enough;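 also: cells stimulated with the agonist NPW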
zfTRPN1 agonist = agonists of zebrafish TRPN1 channel. HEK293 zebrafish TRPN1-YFP, Fluo-8 calcium fluorescence; 100% = response to 87 µM carbachol. activation, % at 3 µM. hit rate 0.18% among 220,000. AID 1424;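 active = activation above its plate's cutoff, the mean activation of test wells on that plate plus 3 SD, cut at about 19% in these data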
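System: zebrafish TRPN1-YFP in HEK293 cells / Dosing: 3 µM single point / Timing: dye loading 1 h at 37 °C, then 30 min room temperature / Signal: Fluo-8 calcium fluorescence, excitation 470-495 nm, emission 515-575 nm / Read-out basis: percent activation from peak over basal fluorescence ratio, control-normalized / Control set: high carbachol 87 µM, low DMSO alone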
TRPN1 ag 2 = counter-screen for TRPML3 agonists: agonists of zebrafish TRPN1 channel. hit rate 10% among 310. shares compounds with TRPML3 ag. AID 1525. HEK293 zebrafish TRPN1-YFP, Fluo-8 calcium fluorescence; scaled: carbachol wells 100%, DMSO wells 0%. activation, % at 3 µM;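 active = mean activation over replicates above a set limit taken from the earlier TRPN1 channel primary screen, cut at about 19% in these data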
TRPML3 confirm = confirmation of human TRPML3 channel agonists; shares compounds with TRPML3 ag; HEK293 TRPML3-YFP, Fluo-8 calcium fluorescence; 100% set by carbachol, 0% by DMSO; hit rate 80% among 310; activation, % at 3 µM;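 active = activation above a set limit derived from the earlier primary screen, cut at about 12% in these data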
GPR7 antag cf = confirmation of human GPR7 antagonists | inhibition, % at 4.4 µM | shares compounds with GPR7 antag | hit rate 52% among 2,400 | GPR7-expressing cells, calcium fluorescence antagonist mode | AID 1952; in the data active = inhibition above about 24%;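 also: stimulated with the GPR7 agonist NPW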
MCHR1 antag = counter-screen for GPR7 antagonists: antagonists of human MCHR1. hit rate 62% among 2,400. inhibition, % at 4.4 µM. shares compounds with GPR7 antag. MCHR1-expressing cells, fluorescence antagonist assay; in the data active = inhibition above about 22%
OX1R Ca confirm = OX1R (human) antagonism, confirmed. shares compounds with OX1R antag-1. CHO/OX1R cells, orexin A calcium Fluo-8 fluorescence. inhibition, % at 5 µM. hit rate 38% among 1,100. AID 492963; in the data active = inhibition above about 29%
CHO Ca triplic = signal in parental CHO cells, OX1R antagonist counter-screen | hit rate 9.3% among 1,100 | shares compounds with OX1R antag-1 | parental CHO-K1, ATP-induced calcium, Fluo-8 fluorescence | inhibition, % at 5.6 µM;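 active = inhibition above a per-plate limit, the mean inhibition of that plate's test compounds plus 3 SD, cut at about 25% in these data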
Hits are given with their value. A selection: hits, their analogues and other compounds. The true share with any hit is near 3.2%.

What do the screens show for `COc1ccc(/C=C2\C(=O)NC(=S)N2C(=O)c2ccc(F)cc2)cc1`?
OX1R antag-1: inactive; CHO parental Ca: inactive; OX1R antag-2: inactive; TRPML3 ag: 14; GPR7 antag: inactive; zfTRPN1 agonist: inactive; TRPN1 ag 2: inactive; TRPML3 confirm: inactive; OX1R Ca confirm: inactive; CHO Ca triplic: inactive

Results for O=C(NN1C(=O)/C(=C/c2ccc(O)cc2)SC1=S)c1ccccc1O ?
OX1R antag-1: inactive; CHO parental Ca: inactive; OX1R antag-2: inactive; GPR7 antag: inactive; OX1R Ca confirm: inactive; CHO Ca triplic: inactive

What do the screens show for `COc1ccc(NS(=O)(=O)c2ccc(OC)c(N(C)S(=O)(=O)c3ccc(Cl)cc3)c2)cc1`?
OX1R antag-1: 61; CHO parental Ca: inactive; OX1R antag-2: inactive; TRPML3 ag: 69; GPR7 antag: 27; zfTRPN1 agonist: inactive; TRPN1 ag 2: inactive; TRPML3 confirm: 34; GPR7 antag cf: 29; MCHR1 antag: 52; OX1R Ca confirm: inactive; CHO Ca triplic: 25

Results for Cc1cccc(N2CCN(C(=O)c3ccc(CS(=O)Cc4cccc(Cl)c4)o3)CC2)c1C (stereo unspecified) ?
OX1R antag-1: inactive; CHO parental Ca: inactive; OX1R antag-2: inactive; GPR7 antag: 42; GPR7 antag cf: inactive; MCHR1 antag: 31; OX1R Ca confirm: inactive; CHO Ca triplic: inactive

How did O=C1NC(=S)N(C(=O)c2ccc(F)cc2)/C1=C/c1ccccc1 do in these assays?
OX1R antag-1: inactive; CHO parental Ca: inactive; OX1R antag-2: inactive; TRPML3 ag: inactive; GPR7 antag: inactive; zfTRPN1 agonist: inactive

How did CN(c1ccccc1)S(=O)(=O)c1cccc(NC(=O)Cc2n[nH]c(=O)c3ccccc23)c1 do in these assays?
OX1R antag-1: inactive; CHO parental Ca: inactive; OX1R antag-2: inactive; OX1R Ca confirm: inactive; CHO Ca triplic: inactive

What do the screens show for `CN(C)C(=O)Cn1cc(S(=O)(=O)Cc2ccccc2)c2ccccc21`?
OX1R antag-1: inactive; CHO parental Ca: inactive; OX1R antag-2: inactive; GPR7 antag: inactive

Results for CC(C)(C)N(Cc1ccccc1)C(=O)COC(=O)CNS(=O)(=O)c1ccc2ccccc2c1 ?
OX1R antag-1: inactive; CHO parental Ca: inactive; OX1R antag-2: inactive

How did O=c1c(Cl)c(Cl)cnn1Cc1nnc(-c2ccccc2Br)o1 do in these assays?
TRPML3 ag: 18; GPR7 antag: 88; zfTRPN1 agonist: inactive; TRPN1 ag 2: inactive; TRPML3 confirm: 37; GPR7 antag cf: 89; MCHR1 antag: 105

What do the screens show for `CCC(C)(C)c1ccc(OCCCC[n+]2ccc(C)cc2)c(C(C)(C)CC)c1`?
OX1R antag-1: inactive; CHO parental Ca: inactive; OX1R antag-2: inactive; TRPML3 ag: inactive; GPR7 antag: 69; zfTRPN1 agonist: inactive; GPR7 antag cf: 74; MCHR1 antag: 83

How did O=C(c1cc2ccccc2o1)N(C1CC1)C1(C(=O)Nc2ccccc2)CCCC1 do in these assays?
OX1R antag-1: inactive; CHO parental Ca: inactive; OX1R antag-2: inactive; TRPML3 ag: inactive; GPR7 antag: inactive; zfTRPN1 agonist: inactive

What do the screens show for `O=C(Cc1ccccc1)NCC(=O)N/N=C/c1ccc(C(=O)O)cc1`?
OX1R antag-1: inactive; CHO parental Ca: inactive; OX1R antag-2: inactive; GPR7 antag: inactive

From PubChem
